# Source: ChEMBL document CHEMBL1649494, “Hypersusceptibility to azole antifungals in a clinical isolate of Candida glabrata with reduced aerobic growth” (2009)
# Tests used:
# Type in all cases: functional
# Nakaseomyces glabratus [1] = test: Antifungal activity against Candida glabrata isolate 21231 at 10 ug after 48 hrs by disk diffusion method; conditions: isolate 21231, 48 h, read-out: DIZ
# Nakaseomyces glabratus [2] = test: Antifungal activity against Candida glabrata isolate 22852 at 10 ug after 48 hrs by disk diffusion method; conditions: isolate 22852, 48 h, read-out: DIZ
# Nakaseomyces glabratus [3] = test: Antifungal activity against Candida glabrata isolate 22853 at 10 ug after 48 hrs by disk diffusion method; conditions: isolate 22853, 48 h, read-out: DIZ
# Nakaseomyces glabratus [4] = test: Antifungal activity against Candida glabrata isolate 21231 by Etest method
# Method in brief: (§1)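 MIC by Etest strips on Casitone agar plates (pH 7.2, chloramphenicol-supplemented), run per manufacturer's recommendations; isolates maintained on YEPD agar by regular passage.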
# Nakaseomyces glabratus [5] = test: Antifungal activity against Candida glabrata isolate 22852 by Etest method; method in brief: as §1
# Nakaseomyces glabratus [6] = test: Antifungal activity against Candida glabrata isolate 22853 by Etest method; method in brief: as §1
# Nakaseomyces glabratus [7] = test: Antifungal activity against Candida glabrata isolate 21231 at 15 ug after 48 hrs by disk diffusion method; conditions: isolate 21231, 48 h, read-out: DIZ
# Nakaseomyces glabratus [8] = test: Antifungal activity against Candida glabrata isolate 22852 at 15 ug after 48 hrs by disk diffusion method; conditions: isolate 22852, 48 h, read-out: DIZ
# Nakaseomyces glabratus [9] = test: Antifungal activity against Candida glabrata isolate 22853 at 15 ug after 48 hrs by disk diffusion method; conditions: isolate 22853, 48 h, read-out: DIZ
Compound,zone of inhibition at 10 µg/disc (Nakaseomyces glabratus [1]) [mm],zone of inhibition at 10 µg/disc (Nakaseomyces glabratus [2]) [mm],zone of inhibition at 10 µg/disc (Nakaseomyces glabratus [3]) [mm],MIC (Nakaseomyces glabratus [4]) [µg/mL],MIC (Nakaseomyces glabratus [5]) [µg/mL],MIC (Nakaseomyces glabratus [6]) [µg/mL],zone of inhibition at 15 µg/disc (Nakaseomyces glabratus [7]) [mm],zone of inhibition at 15 µg/disc (Nakaseomyces glabratus [8]) [mm],zone of inhibition at 15 µg/disc (Nakaseomyces glabratus [9]) [mm]
Clc1ccc(COC(Cn2ccnc2)c2ccc(Cl)cc2Cl)c(Cl)c1 (configuration not stated) [MICONAZOLE],21,35,0,,,,,,
C[C@@H]1[C@H](O)[C@@H](C)/C=C/C=C/C=C/C=C/C=C/C=C/C=C/[C@H](O[C@@H]2O[C@H](C)[C@@H](O)[C@H](N)[C@@H]2O)C[C@@H]2O[C@](O)(C[C@@H](O)C[C@@H](O)[C@H](O)CC[C@@H](O)C[C@@H](O)CC(=O)O[C@H]1C)C[C@H](O)[C@H]2C(=O)O [AMPHOTERICIN B],27,40,31,0.047,0.032,0.047,,,
CC(=O)N1CCN(c2ccc(OCC3COC(Cn4ccnc4)(c4ccc(Cl)cc4Cl)O3)cc2)CC1 (configuration not stated) [KETOCONAZOLE],33,50,16,,,,,,
Clc1ccc(COC(Cn2ccnc2)c2ccc(Cl)cc2Cl)cc1 (configuration not stated) [ECONAZOLE],25,50,13,,,,,,
Clc1ccccc1C(c1ccccc1)(c1ccccc1)n1ccnc1 [CLOTRIMAZOLE],25,50,12,,,,,,
OC(Cn1cncn1)(Cn1cncn1)c1ccc(F)cc1F [FLUCONAZOLE],,,,6,0.94,> 256,21,50,0
C[C@@H](c1ncncc1F)[C@](O)(Cn1cncn1)c1ccc(F)cc1F [VORICONAZOLE],,,,0.047,0.003,4,,,
